In ChEMBL document CHEMBL3596113, “Callyaerins from the Marine Sponge Callyspongia aerizusa: Cyclic Peptides with Antitubercular Activity” (J Nat Prod, 2015):
Converted amounts (≈) assume the structure as drawn.

Legend:
[1] = tested on: Mycobacterium tuberculosis; assay: Antitubercular activity against Mycobacterium tuberculosis after 6 days by resazurin dye reduction method; assay type: functional; conditions: 144 h; for MIC: read-out: MIC100
Method in brief: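 M. tuberculosis grown aerobically at 37 °C in Middlebrook 7H9 with 0.5% glycerol, 0.05% Tyloxapol, 10% ADS enrichment; log-phase cultures (OD600 ~1) seeded at 1 × 10^5 cells/well, exposed to test substances 6 days. Resazurin added ~8 h, then formalin fixation (5% final); fluorescence ex 540/em 590 nm. Growth relative to rifampicin (0%) and DMSO (100%) controls; MIC90 = 90% growth inhibition.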

MRC5 = assay: (§1) Cytotoxicity against human MRC5 cells assessed as cell growth inhibition after 48 hrs by resazurin dye reduction method; assay type: cell-based; conditions: Homo sapiens, MRC5, 48 h
Method in brief: (§2)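 THP-1 human monocytic cells were grown in RPMI 1640 with 10% FBS, and MRC-5 fetal lung fibroblasts in DMEM with 10% FBS, at 37 °C in humidified 5% CO2. About 5 × 10^4 cells per well were exposed to compounds for 48 h, then to resazurin for about 3 h more. Fluorescence was read at ex 540/em 590 nm. Growth was set against uninoculated (0%) and untreated (100%) controls, and IC50 was taken as the concentration giving 50% growth inhibition.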

THP-1 = assay: (§3) Cytotoxicity against human THP1 cells assessed as cell growth inhibition after 48 hrs by resazurin dye reduction method; assay type: cell-based; conditions: Homo sapiens, THP-1, 48 h; method in brief: as §2
[2] = as §1; assay type: cell-based; conditions: human, MRC5 cells; method in brief: as §2
[3] = as §3; assay type: cell-based, THP-1; conditions: human, THP-1 cells; method in brief: as §2

Structure (SMILES)	MIC90 [1] [µM]	IC50 (MRC5) [µM]	IC50 (THP-1) [µM]	MIC [1] [µM]	IC90 at 48 h [2] [µM]	IC90 at 48 h [3] [µM]
CC[C@H](C)[C@H](NC(=O)[C@H](Cc1ccccc1)NC(=O)[C@H](CC(C)C)NC(=O)[C@@H]1CCCN1C(=O)/C1=C\N[C@@H](C(C)C)C(=O)N2CCC[C@H]2C(=O)N[C@@H](C(C)C)C(=O)N[C@@H](Cc2ccccc2)C(=O)N2CCC[C@H]2C(=O)N1)C(=O)O [CALLYAERIN F]	50 (≈ 54.8 µg/mL)	> 10	> 10			
CC[C@H](C)[C@H](NC(=O)[C@H](Cc1ccccc1)NC(=O)[C@@H]1CCCN1C(=O)/C1=C/N[C@@H](Cc2ccccc2)C(=O)N2CCC[C@H]2C(=O)N[C@@H](Cc2ccccc2)C(=O)NCC(=O)N[C@@H](CC(C)C)C(=O)N2CCC[C@H]2C(=O)N2CCC[C@H]2C(=O)N[C@@H](Cc2ccccc2)C(=O)N1)C(=O)N[C@@H](CC(=O)O)C(=O)O	> 100	> 10	> 10			
COC1NC(=O)N/C1=C\[C@@H]1N/C=C(/C(=O)N2CCC[C@H]2C(=O)N[C@@H](CC(C)C)C(=O)N[C@@H](Cc2ccccc2)C(=O)NCC(N)=O)NC(=O)[C@H](C(C)C)NC(=O)[C@@H]2CCCN2C(=O)[C@@H]2CCCN2C(=O)[C@H](CC(C)C)NC(=O)[C@H](CC(C)C)NC(=O)[C@@H]2C[C@@H](O)CN2C1=O (stereo partly drawn)	> 100	> 10	> 10			
CC(C)C[C@H](NC(=O)[C@@H]1CCCN1C(=O)/C1=C/N[C@@H](CC(C)C)C(=O)N2CCC[C@H]2C(=O)N[C@@H](Cc2ccccc2)C(=O)N[C@@H](Cc2ccccc2)C(=O)N2CCC[C@H]2C(=O)N2CCC[C@H]2C(=O)N[C@@H](C(C)C)C(=O)N1)C(=O)N[C@@H](Cc1ccccc1)C(=O)NCC(N)=O	> 100	> 10	> 10			
CC[C@H](C)[C@@H]1NC(=O)[C@H](CCC(=O)O)NC(=O)[C@@H]2C[C@@H](O)CN2C(=O)[C@H]([C@@H](C)CC)N/C=C(/C(=O)N2CCC[C@H]2C(=O)N[C@@H](CC(C)C)C(=O)N[C@@H](Cc2ccccc2)C(N)=O)NC(=O)[C@H](CC(C)C)NC(=O)[C@@H]2CCCN2C(=O)[C@@H]2CCCN2C(=O)[C@H](C(C)C)NC1=O	> 100	> 10	> 10			
CC[C@@H](C)[C@@H]1NC(=O)[C@H](C(C)C)NC(=O)[C@@H]2C[C@@H](O)CN2C(=O)[C@H]([C@@H](C)CC)N/C=C(\C(=O)N2CCC[C@H]2C(=O)N[C@H](C(=O)N[C@@H](Cc2ccccc2)C(=O)NCC(N)=O)[C@@H](C)CC)NC(=O)[C@H](CC(C)C)NC(=O)[C@@H]2CCCN2C(=O)[C@@H]2CCCN2C(=O)[C@H](CC(C)C)NC1=O [CALLYAERIN A]	2 (≈ 2.72 µg/mL)	20	30	6 (≈ 8.15 µg/mL)	40	50
CC[C@H](C)[C@H](NC(=O)[C@@H](NC(=O)[C@@H]1CCCN1C(=O)/C1=C/N[C@@H](CC(C)C)C(=O)N2CCC[C@H]2C(=O)N[C@@H](Cc2ccccc2)C(=O)N[C@@H](Cc2ccccc2)C(=O)N2CCC[C@H]2C(=O)N2CCC[C@H]2C(=O)N[C@@H](C(C)C)C(=O)N1)[C@@H](C)CC)C(=O)NCC(=O)O [CALLYAERIN E]	100 (≈ 126 µg/mL)	> 10	> 10			
CC[C@H](C)[C@H](NC(=O)[C@@H](NC(=O)[C@@H]1CCCN1C(=O)/C1=C/N[C@@H](Cc2ccccc2)C(=O)N2CCC[C@H]2C(=O)N[C@@H](CC(C)C)C(=O)N[C@@H](Cc2ccccc2)C(=O)N2CCC[C@H]2C(=O)N2CCC[C@H]2C(=O)N[C@@H](C(C)C)C(=O)N1)[C@@H](C)CC)C(=O)NCC(N)=O	> 100	> 10	> 10			
CO[C@H]1/C=C/O[C@@]2(C)Oc3c(C)c(O)c4c(O)c(c(/C=N/N5CCN(C)CC5)c(O)c4c3C2=O)NC(=O)/C(C)=C\C=C\[C@H](C)[C@H](O)[C@@H](C)[C@@H](O)[C@@H](C)[C@H](OC(C)=O)[C@@H]1C [RIFAMPIN]	< 0.1	> 100	> 100	0.5 (≈ 0.411 µg/mL)	> 100	> 100
NNC(=O)c1ccncc1 [ISONIAZID]	0.625 (≈ 0.0857 µg/mL)			1.25 (≈ 0.171 µg/mL)		
CC[C@@H](C)[C@@H]1NC(=O)[C@H]([C@@H](C)CC)NC(=O)[C@@H]2C[C@@H](O)CN2C(=O)[C@H]([C@H](C)CC)N/C=C(\C(=O)N2CCC[C@H]2C(=O)N[C@H](C(=O)N[C@H](C(=O)O)[C@@H](C)CC)[C@@H](C)CC)NC(=O)[C@H](CC(C)C)NC(=O)[C@@H]2CCCN2C(=O)[C@@H]2CCCN2C(=O)[C@H](CC(C)C)NC1=O [CALLYAERIN B]	5 (≈ 6.41 µg/mL)	2	5	10 (≈ 12.8 µg/mL)	6	30
CC[C@@H](CO)NCCN[C@@H](CC)CO [ETHAMBUTOL]	1.25 (≈ 0.255 µg/mL)			5 (≈ 1.02 µg/mL)		
